Data set [1] is described as follows: Compound was evaluated for the Hydrolysis rate in aqueous 50 mM Potassium Phosphate. The data set is classed as ADME. The note with it: aqueous potassium phosphate buffer. The procedure, abridged:
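5 mM ester in aqueous 50 mM potassium phosphate, pH 7.6, held at 37 °C. Release of free nucleotide followed by paper electrophoresis at pH 3.6 (thymidine release by silica TLC, UV inspection). log(residual ester) plotted against time; t1/2 read graphically from the linear pseudo-first-order plot.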

For data set [2], the system named is L929. Put plainly: Rate of incorporation of [3H]-dC into DNA in mouse L929 cells at 10e-4 concentration; units=cpm/hx 5*10e5 cells. The class given is functional.
Data set [3] concerns L929. The experiment in a line: Rate of incorporation of [3H]dC into DNA in mouse L929 cells at 10e-4 concentration; units=cpm/hx 5*10e5 cells. The data set is classed as functional.
Data set [4] relates to LM. The experiment in a line: Effect on DNA synthesis in mouse LM(TK-) cells blocked in DNA synthesis with Aminopterin at 10e-4 M. The data set is classed as functional. The procedure, abridged:
(§1)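 LM(TK-) mouse fibroblasts, 5×10^5 or 1×10^6 per 6-cm dish, grown overnight in DMEM/10% FBS at 37 °C, 5% CO2. Blocked 3 h in medium with heat-inactivated serum, aminopterin 1 μg/mL, glycine and hypoxanthine 15 μg/mL each, no 5'-NH2-dT. Compounds diluted from 10 mM stocks in 50% ethanol-water; controls got vehicle. Recovery 2 h, then [3H]-dC 1 μCi/mL for 1–3 h. Cold 5% TCA-insoluble counts in duplicate; enhancement = rate with compound / rate in parallel controls.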

Data set [5] relates to L929. The experiment in a line: Stimulation of DNA synthesis in L929 cells in the presence of 5'-NH2-dT. The data set is classed as functional, Mus musculus.
The subject of data set [6] is L929. Put plainly: Stimulation of DNA synthesis in L929 cells in the absence of 5'-NH2-dT. The class given is functional, Mus musculus. The essentials:
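L929 cells blocked 3 h with aminopterin medium. 5'-NH2-dT (1.0 mM) was left out of the 2 h recovery medium that held the compound. Labelled with [3H]-dC 1 μCi/mL; TCA-insoluble incorporation (cpm/h per 5×10^5 cells) compared with parallel control cultures.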

The test system of data set [7] is LM. Put plainly: Effect (10e-4 M) on DNA synthesis in mouse LM(TK-) cells blocked in DNA synthesis with Aminopterin. The class given is functional. The procedure, abridged:
as §1

Data set [8] has as its system LM. The experiment in a line: Effect (10e-3 M) on DNA synthesis in mouse LM(TK-) cells blocked in DNA synthesis with Aminopterin. The data set is classed as functional. The procedure, abridged:
as §1

In data set [9] the test system is LM. The experiment in a line: Effect (10e-5 M) on DNA synthesis in mouse LM(TK-) cells blocked in DNA synthesis with Aminopterin. The data set is classed as functional. The procedure, abridged:
as §1

For data set [10], the system named is LM. The experiment in a line: Effect (10e-6 M) on DNA synthesis in mouse LM(TK-) cells blocked in DNA synthesis with Aminopterin. The data set is classed as functional. The essentials: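 LM(TK-) fibroblasts seeded and cultured overnight. Blocked 3 h in heat-inactivated-serum medium with aminopterin 1 μg/mL, glycine and hypoxanthine 15 μg/mL, no 5'-NH2-dT. Compound diluted from 10 mM stock in 50% ethanol-water and applied 2 h. Then [3H]dC 1 μCi/mL; acid-insoluble radioactivity measured in duplicate. Effect expressed as incorporation rate relative to parallel vehicle controls.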

For data set [11], the system named is L929. The experiment in a line: Rate of incorporation of [3H]dC into DNA in mouse L929 cells at 10e-5 concentration; units=cpm/hx 5*10e5 cells. The data set is classed as functional. The essentials: (§2)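 L929 cells seeded at 5×10^5 or 1×10^6 per dish in DMEM/10% FBS, overnight at 37 °C, 5% CO2. Blocked 3 h in medium with heat-inactivated serum, aminopterin 1 μg/mL, glycine and hypoxanthine 15 μg/mL each, and 1.0 mM 5'-NH2-dT. Test agent in the same medium for 2 h, then 1 μCi/mL [3H]dC for 1–3 h. Cold 5% TCA-insoluble counts in duplicate, scaled to cell counts.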

The test system of data set [12] is L929. The experiment in a line: Rate of incorporation of [3H]dC into DNA in mouse L929 cells at 10e-6 concentration; units=cpm/hx 5*10e5 cells. The data set is classed as functional. The procedure, abridged: as §2

Where “and” joins values, the source holds several entries; their conditions need not be identical. Equal values may be shown once.

For the compound `CC(=O)O[C@H]1C[C@H](n2cc(C)c(=O)[nH]c2=O)O[C@@H]1CO`, the half-life – broadly, the time in which the quantity being followed falls by half – in data set [1] was 135 h.

Take `CCN(CC)CC[N+](CC)(CC)CCCC(=O)O[C@H]1C[C@H](n2cc(C)c(=O)[nH]c2=O)O[C@@H]1COP(=O)([O-])O`: the half-life in [1] was 28 h.

In turn, `CCN(CC)CCC[N+](CC)(CC)CCCCC(=O)O[C@H]1C[C@H](n2cc(C)c(=O)[nH]c2=O)O[C@@H]1COP(=O)([O-])O` had a half-life in data set [1] of 74 h. Further, the Incorporation rate in the data set on L929 [2] was 605 c.p.m. hr-1 and 504 c.p.m. hr-1.

As to `CCN(CC)CCCC[N+](CC)(CC)CCCCC(=O)O[C@H]1C[C@H](n2cc(C)c(=O)[nH]c2=O)O[C@@H]1COP(=O)([O-])O`, in the data set with L929 [3], the Incorporation rate was 782 c.p.m. hr-1 and 821 c.p.m. hr-1.

With `CC[N+](CC)(CC)CC[N+](CC)(CC)CCCCC(=O)O[C@H]1C[C@H](n2cc(C)c(=O)[nH]c2=O)O[C@@H]1COP(=O)([O-])[O-]`, the Incorporation rate in the data set on LM [4] was 171 c.p.m. hr-1; with L929 [5] it was 808 c.p.m. hr-1; with L929 [2] it was 673 c.p.m. hr-1 and 1103 c.p.m. hr-1; in the data set with L929 [6], 5462 c.p.m. hr-1.

In data set [1], `CC[N+](CC)(CC)CCC[N+](CC)(CC)CCCCC(=O)O[C@H]1C[C@H](n2cc(C)c(=O)[nH]c2=O)O[C@@H]1COP(=O)([O-])[O-]` gave a half-life of 72 h.

The compound `CC[N+](CC)(CC)CCCC[N+](CC)(CC)CCCCC(=O)O[C@H]1C[C@H](n2cc(C)c(=O)[nH]c2=O)O[C@@H]1COP(=O)([O-])[O-]` showed a half-life in [1] of 85 h. In addition, the Incorporation rate in the data set on LM [7] is 204 c.p.m. hr-1 and 147 c.p.m. hr-1; in the data set on L929 [5], 1135 c.p.m. hr-1; in the data set with L929 [2], 1356 c.p.m. hr-1 and 1299 c.p.m. hr-1; in the data set on L929 [6], 7462 c.p.m. hr-1.

For the compound `CCN(CC)CC[N+](CC)(CC)CCCC(=O)O[C@H]1C[C@H](n2cc(C)c(=O)[nH]c2=O)O[C@@H]1CO.Cl.[Cl-]`, in data set [1], the half-life was 28 h.

In [1], `CC[N+](CC)(CC)CCCC[N+](CC)(CC)CCCCC(=O)O[C@H]1C[C@H](n2cc(C)c(=O)[nH]c2=O)O[C@@H]1CO.[Cl-].[Cl-]` had a half-life of 87 h.

Take `Cc1cn([C@H]2C[C@H](O)[C@@H](CO)O2)c(=O)[nH]c1=O` [DOXRIBTIMINE]: the Incorporation rate was 213 c.p.m. hr-1 in the data set on LM [8]; 228 c.p.m. hr-1 and 251 c.p.m. hr-1 in the data set on LM [7]; 204 c.p.m. hr-1 in the data set with LM [9]; 185 c.p.m. hr-1 in the data set with LM [10]; 28200 c.p.m. hr-1 in the data set with L929 [2]; 2937 c.p.m. hr-1 in the data set with L929 [11]. Moreover, the Incorporation rate in the data set with L929 [12] amounted to 465 c.p.m. hr-1.

`Cc1cn([C@H]2C[C@H](O)[C@@H](COP(=O)(O)O)O2)c(=O)[nH]c1=O` [THYMIDINE MONOPHOSPHATE]: the Incorporation rate in the data set on LM [8] is 596 c.p.m. hr-1 and 668 c.p.m. hr-1 and 837 c.p.m. hr-1; in the data set on LM [7], 381 c.p.m. hr-1 and 295 c.p.m. hr-1; in the data set with LM [9], 323 c.p.m. hr-1 and 256 c.p.m. hr-1.

For the origin of these results see ChEMBL document CHEMBL1123487, “Zwitterionic 3'-O-acyl derivatives of thymidine 5'-phosphate as potential sources of intracellular thymidine 5'-phosphate in cells in culture” (J Med Chem, 1986).
